In one test the test system is AC16 cells. The test is described as follows: Inhibition of V122I TTR cytotoxicity towards AC16 cells. The test is classed as cell-based, human. The settings on record: TTR and ligands 8 μM.
The target of another test is serum TTR (Homo sapiens, UniProt P02766). The test is described as follows: Stabilization of human serum TTR against acid-mediated denaturation. Particulars: 50 μM compound, acid treatment 72 hours. The test is classed as biochemical.
Another test has as its system IMR-32 cells. Kind of test: Inhibition of WT-TTR cytotoxicity towards IMR-32 neuroblastoma cells. The test is classed as cell-based, human. The settings on record: fig. S8B.
Test [1] concerns the target T1, TTR (Homo sapiens, UniProt P02766). Kind of test: Acid-mediated TTR amyloidogenesis. The test is classed as biochemical. Particulars: kinetic aggregation assay over 5 days, TTR 3.6 μM, ligand 3.0 μM.
The target of test [2] is T1, TTR. The test is described as follows: Surface plasmon resonance. The test is classed as binding. Particulars: SPR. In general terms: In SPR one partner is held on a chip, and binding of the other changes the refractive index at the surface.
Another test has as its target human wild type TTR (Homo sapiens, UniProt P02766). Kind of test: Isothermal titration calorimetry. Particulars: two-site binding model; for Kd: ITC. (ITC needs no label: the signal is the heat of the interaction.)
The target in test [3] is T1, TTR. Kind of test: Fluorescence polarization. Particulars: competitive displacement of probe 1, apparent binding constant. In outline: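 Competitive displacement of the fluorescent probe from the TTR thyroxine-binding pocket under physiological conditions. The test compound is titrated from 0.01 to 50 μM, and fluorescence polarization is read at excitation 485 nm and emission 525 nm. The dose-dependent drop in polarization is fitted to give the apparent binding constant, Kapp. Run in triplicate; SD reported.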
A general note: Polarisation of emitted light reports the rotation of a fluorescent probe.

The next test deals with COX-1 (Homo sapiens, UniProt P23219). The test is described as follows: COX-1 enzymatic inhibition. In kind it is biochemical. Particulars: read-out: COX-1 inhibition.
Chain of COX-1 (P23219 24-599): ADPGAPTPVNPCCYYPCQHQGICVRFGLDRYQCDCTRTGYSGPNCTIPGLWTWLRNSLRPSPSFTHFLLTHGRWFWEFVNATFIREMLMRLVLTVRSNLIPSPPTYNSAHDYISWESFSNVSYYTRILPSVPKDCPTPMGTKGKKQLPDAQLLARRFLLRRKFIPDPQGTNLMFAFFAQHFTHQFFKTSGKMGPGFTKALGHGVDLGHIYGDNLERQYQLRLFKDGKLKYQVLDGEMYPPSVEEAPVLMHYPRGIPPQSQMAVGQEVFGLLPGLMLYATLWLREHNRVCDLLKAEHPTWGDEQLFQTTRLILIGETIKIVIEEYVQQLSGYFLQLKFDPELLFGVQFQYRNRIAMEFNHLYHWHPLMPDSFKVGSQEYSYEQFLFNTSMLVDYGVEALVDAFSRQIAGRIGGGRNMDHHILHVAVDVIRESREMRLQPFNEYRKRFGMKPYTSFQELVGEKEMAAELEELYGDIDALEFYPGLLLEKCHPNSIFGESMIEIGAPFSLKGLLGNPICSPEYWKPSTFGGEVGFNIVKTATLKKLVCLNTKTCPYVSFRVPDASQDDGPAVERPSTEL

As a reminder, the inhibition is the relative decrease from the control value, in per cent.

The structures appear in SMILES notation. Like-named read-outs stand apart in the source and are kept apart here.

Regarding `O=[N+]([O-])c1cc(O)c(O)c([N+](=O)[O-])c1` [3,5-dinitrocatechol], the “Rescue of AC16 cell viability from V122I TTR proteotoxicity (in words)” value (“Rescue of AC16 cell viability” below) in the test on AC16 cells is “performed poorly”. For the same molecule, the “% tetramer at 72 hrs (of tetramer present at 0 hours)” value on serum TTR came to 37.6%. For the same molecule, in the test with IMR-32 cells, the “Performance against WT-TTR toxicity in IMR-32 cells (in words)” value is “performed poorly”.

For `O=C(c1cc(O)c(O)c([N+](=O)[O-])c1)c1ccccc1F` [Ro 41-0960], the “Fibril formation at substoichiometric ligand (in words)” value at TTR [1] was “dramatically slowed fibril formation”. In addition, in the test on AC16 cells, the “Rescue of AC16 cell viability” value is recorded as “completely rescued”. In addition, the “koff, fold faster than ligand 7” value on TTR [2] is ~ 5 x. The Kd on human wild type TTR (read-out: Kd1, first site) came to 0.015 µM; at human wild type TTR (read-out: Kd2, second site) it was 2 µM. Besides, the “ITC binding affinity (in words)” value at human wild type TTR was “low nanomolar affinity”.

On to `O=C(O)Cc1ccccc1Nc1c(Cl)cccc1Cl` [diclofenac], for which, at TTR [2], the “fold lower target residence time than ligand 7” value was around 40 x. In addition, the Kapp on TTR [3] was found to be 4.66 µM.

Take `O=C(O)c1cccnc1Nc1cccc(C(F)(F)F)c1` [niflumic acid]: the “Rescue of AC16 cell viability” value in the test with AC16 cells is given as “performed poorly”. For the same molecule, on COX-1, the inhibition at 10 µM was found to be 94%. In addition, the “fold lower target residence time than ligand 7” value at TTR [2] is ~ 20 x. For the same molecule, the “% tetramer at 72 hrs (of tetramer present at 0 hours)” value on serum TTR stood at 11.5%. For the same molecule, in the test with IMR-32 cells, the “Performance against WT-TTR toxicity in IMR-32 cells (in words)” value is “performed poorly”.
